For data set [1], the system named is Vero. As to the kind of experiment: Cytotoxicity against african green monkey Vero cells upto 16.72 uM after 48 hrs by neutral red assay. It counts as cell-based. As to conditions: chlorocebus sabaeus. In a few lines: (§1)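 Vero monkey kidney cells seeded at 25,000 cells/well and grown 24 h, then exposed to samples at several concentrations for 48 h. Viable cells counted by Neutral Red uptake. IC50 taken from dose-response curves; doxorubicin run as positive control.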

In data set [2] the test system is Plasmodium falciparum. As to the kind of experiment: Antimalarial activity after 72 hrs against chloroquine-sensitive Plasmodium falciparum D6 by Malstat LDH activity. It counts as functional, organism-based. The settings on record: D6, 72 h. The method, boiled down: (§2)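 P. falciparum (D6 or W2) infected red cell suspension at 2% parasitemia and 2% hematocrit in RPMI 1640 with 10% human serum and amikacin, added to serially diluted samples. Incubated 72 h at 37 °C under 90% N2/5% O2/5% CO2. Parasite LDH read with Malstat reagent and NBT/PES, acetic acid stop, 650 nm. IC50 taken from dose-response curves; artemisinin and chloroquine run as controls.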

Data set [3] concerns Plasmodium falciparum. Description: Antimalarial activity after 72 hrs against chloroquine-resistant Plasmodium falciparum W2 by Malstat LDH activity. As to conditions: W2, 72 h. It counts as functional, organism-based. In a few lines:
as §2

Data set [4] in a line: Selectivity index, ratio of IC50 for african green monkey (Cercopithecus aethiops) Vero cells to IC50 for chloroquine-sensitive Plasmodium falciparum D6. It counts as toxicity, cell-based. The settings on record: read-out: Ratio IC50. In a few lines:
(§3)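 Selectivity index is Vero cytotoxicity IC50 (Neutral Red, 48 h) divided by P. falciparum D6 or W2 IC50 (parasite LDH, 72 h).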

Data set [5] in a line: Selectivity index, ratio of IC50 for african green monkey (Cercopithecus aethiops) Vero cells to IC50 for chloroquine-resistant Plasmodium falciparum W2. It counts as toxicity, cell-based. As to conditions: read-out: Ratio IC50. In a few lines:
as §3

Data set [6] in a line: Cytotoxicity pig LLC-PK11 cells upto 30 uM after 48 hrs by neutral red assay. As to conditions: llc-pk11, 48 h. The format is cell-based, Sus scrofa.
The next data set relates to SK-MEL. As to the kind of experiment: Cytotoxicity human SK-MEL cells upto 30 uM after 48 hrs by neutral red assay. The format is cell-based.
The test system of another data set is SK-OV-3. Description: Cytotoxicity human SKOV3 cells upto 30 uM after 48 hrs by neutral red assay. The format is cell-based. The settings on record: sk-ov-3, 48 h.
In a further data set the test system is BT-549. Description: Cytotoxicity human BT549 cells upto 30 uM after 48 hrs by neutral red assay. It counts as cell-based. The settings on record: bt-549, 48 h.
The subject of data set [7] is Vero. Description: Cytotoxicity against african green monkey Vero cells upto 30 uM after 48 hrs by neutral red assay. The settings on record: chlorocebus sabaeus. The format is cell-based. The method, boiled down:
as §1

Another data set has as its system KB. As to the kind of experiment: Cytotoxicity human KB cells upto 30 uM after 48 hrs by neutral red assay. It counts as cell-based.

A word on the IC50: it is the concentration that inhibits the measured activity by half.

Regarding `CCN(CC)CCCC(C)Nc1ccnc2cc(Cl)ccc12` (stereo not drawn) [CHLOROQUINE], in the data set with Vero [1], the Activity entry was “Non-toxic”.
On to `CC(C)(C)c1ccc(C2OOC(c3ccc(C(C)(C)C)cc3)OO2)cc1` (stereo not drawn), for which the results for the IC50 in the data set with Plasmodium falciparum [2] and in the data set on Plasmodium falciparum [3] were 2190 nM and 3930 nM, respectively. The values for the selectivity ratio in data set [4] and in [5] were above 6.1 and above 3.4, respectively. The Activity result in the data set on Vero [1] is on record as “Non-toxic”.
With `Cc1ccc(C2OOC(c3ccc(C(C)C)cc3)OO2)cc1` (stereo not drawn), the IC50 turned out to be 590 nM in the data set on Plasmodium falciparum [2] and 770 nM with Plasmodium falciparum [3]. For the same molecule, the figures for the selectivity ratio in data set [4] and in [5] were above 26.4 and above 20.9, respectively. Further, in the data set on Vero [1], the Activity entry was “Non-toxic”.
For `CCc1ccc(C2OOC(c3cccc(C)c3)OO2)cc1` (stereo not drawn) the same measures were 350 nM, 560 nM, above 47.6, above 29.8 and “Non-toxic”.
As to `COc1ccc(C2OOC(c3ccc(C(C)(C)C)cc3)OO2)cc1` (stereo not drawn), the concentration for half-maximal inhibition (IC50) in the data set on Plasmodium falciparum [2] amounted to 540 nM; in the data set with Plasmodium falciparum [3] it was 640 nM. The selectivity ratio in data set [4] is above 26.4; in [5] it was above 22.7. Moreover, the Activity result in the data set with Vero [1] is “Non-toxic”.
For `COc1ccc(C2OOC(c3ccc(C(C)C)cc3)OO2)cc1` (stereo not drawn) the same measures were 7900 nM, 5690 nM, above 1.9, above 2.6 and “Non-toxic”.
On the same counts, the results for `COc1ccc(C2OOC(c3cccc(C)c3)OO2)cc1` (stereo not drawn) are 420 nM, 620 nM, above 39.7, above 26.4 and “Non-toxic”.
For `Cc1cccc(C2OOC(c3ccccc3)OO2)c1` (stereo not drawn) the same measures were 500 nM, 460 nM, above 36.8, above 39.7 and “Non-toxic”.
The molecule `CCc1ccc(C2OOC(c3ccc(CC)cc3)OO2)cc1` (stereo not drawn) showed an IC50 in the data set on Plasmodium falciparum [2] of 990 nM. The Activity entry (in data set [6]; in the data set on SK-MEL; with Vero [1]; in the data set on SK-OV-3; with BT-549; in the data set with Vero [7]) was “Non-toxic” in each case. The Activity entry with KB was “Non-toxic”. Also, the selectivity ratio in data set [4] and in [5] was above 15.9 throughout.
Take `CCc1ccc(C2OOC(c3ccc(C(C)(C)C)cc3)OO2)cc1` (stereo not drawn): the half-inhibitory concentration (IC50) amounted to 5480 nM with Plasmodium falciparum [2] and 3650 nM in the data set on Plasmodium falciparum [3]. For the same molecule, the selectivity ratio is above 2.6 in [4] and above 4 in data set [5]. Also, the Activity entry in the data set on Vero [1] is reported as “Non-toxic”.
Consider `COc1ccc(C2OOC(c3ccc(C)cc3)OO2)cc1` (stereo not drawn), for which the half-inhibitory concentration (IC50) with Plasmodium falciparum [2] worked out at 760 nM; in the data set on Plasmodium falciparum [3], 1080 nM. In addition, the selectivity ratio in [4] is above 21.6; in data set [5], above 15.4. Further, the Activity result with Vero [1] is “Non-toxic”.
In the case of `CCc1ccc(C2OOC(c3ccc(C(C)C)cc3)OO2)cc1` (stereo not drawn), the IC50 with Plasmodium falciparum [2] was determined as 450 nM; with Plasmodium falciparum [3], 570 nM. The selectivity ratio in data set [4] is above 34; in data set [5] it was above 26.4. In the data set on Vero [1], the Activity result is reported as “Non-toxic”.
For `Cc1ccc(C2OOC(c3cccc(C)c3)OO2)cc1` (stereo not drawn) the same measures were 670 nM, 1030 nM, above 25.1, above 17 and “Non-toxic”.
On the same counts, the results for `Cc1ccc(C2OOC(c3ccc(C(C)(C)C)cc3)OO2)cc1` (stereo not drawn) are 600 nM, 790 nM, above 25.1, above 19 and “Non-toxic”.
For `Cc1ccc(C2OOC(c3ccccc3)OO2)cc1` (stereo not drawn) the same measures were 930 nM, 1080 nM, above 19.8, above 17 and “Non-toxic”.
For `CC(C)c1ccc(C2OOC(c3ccc(C(C)C)cc3)OO2)cc1` (stereo not drawn), the 50% inhibitory concentration (IC50) was found to be 670 nM in the data set on Plasmodium falciparum [2] and 1030 nM with Plasmodium falciparum [3]. The Activity result (in data set [6]; in the data set on SK-MEL; in the data set on Vero [1]; with SK-OV-3; with BT-549; in the data set on Vero [7]) was “Non-toxic” in each case. Besides, in the data set with KB, the Activity result is on record as “Non-toxic”. Further, the selectivity ratio is above 21.6 in [4] and above 14 in [5].
On to `Cc1ccc(C2OOC(c3ccccc3C)OO2)cc1` (stereo not drawn), for which the IC50 stood at 3050 nM in the data set on Plasmodium falciparum [2] and 2200 nM in the data set on Plasmodium falciparum [3]. Further, the selectivity ratio in data set [4] was above 5.7; in data set [5], above 7.9. For the same molecule, the Activity result in the data set with Vero [1] is recorded as “Non-toxic”.
On the same counts, the results for `CCCc1ccc(C2OOC(c3ccc(C(C)(C)C)cc3)OO2)cc1` (stereo not drawn) are 4090 nM, 2630 nM, above 3.4, above 5.3 and “Non-toxic”.
Take `C[C@@H]1CC[C@H]2[C@@H](C)C(=O)O[C@@H]3O[C@@]4(C)CC[C@@H]1[C@]32OO4` [ARTEMISININ]: the IC50 in the data set on Plasmodium falciparum [3] was determined as 15 nM. For the same molecule, the selectivity ratio is above 476 in data set [4] and above 1400 in data set [5]. Moreover, in the data set on Vero [1], the Activity result is reported as “Non-toxic”.
Regarding `CCCc1ccc(C2OOC(c3ccc(C)cc3)OO2)cc1` (stereo not drawn), the IC50 was 1990 nM in the data set on Plasmodium falciparum [2] and 1060 nM with Plasmodium falciparum [3]. Also, the selectivity ratio is above 7.9 in [4] and above 14.9 in [5]. In the data set with Vero [1], the Activity result is listed as “Non-toxic”.
As to `CCCc1ccc(C2OOC(c3ccc(OC)cc3)OO2)cc1` (stereo not drawn), the 50% inhibitory concentration (IC50) with Plasmodium falciparum [2] was 940 nM; with Plasmodium falciparum [3], 660 nM. In addition, the values for the selectivity ratio in [4] and in [5] were above 15.8 and above 22.7, respectively. The Activity result in the data set on Vero [1] is reported as “Non-toxic”.
As to `Cc1ccc(C2OOC(c3ccc(C=O)cc3)OO2)cc1` (stereo not drawn), in the data set on Vero [1], the Activity result was “Non-toxic”.
On to `CCCc1ccc(C2OOC(c3ccc(C(C)C)cc3)OO2)cc1` (stereo not drawn), for which the IC50 came out at 960 nM in the data set with Plasmodium falciparum [2] and 800 nM with Plasmodium falciparum [3]. Besides, the selectivity ratio in [4] is above 15.4; in data set [5] it was above 18.3. Further, in the data set on Vero [1], the Activity entry is “Non-toxic”.
On the same counts, the results for `CCc1ccc(C2OOC(c3ccc(C)cc3)OO2)cc1` (stereo not drawn) are 380 nM, 450 nM, above 43.6, above 36.7 and “Non-toxic”.
For `CCCc1ccc(C2OOC(c3ccc(CCC)cc3)OO2)cc1` (stereo not drawn), the results for the IC50 in the data set with Plasmodium falciparum [2] and in the data set on Plasmodium falciparum [3] were 610 nM and 760 nM, respectively. For the same molecule, the Activity entry (in data set [6]; in the data set with SK-MEL; in the data set with Vero [1]; with SK-OV-3; with BT-549; in the data set on Vero [7]) was “Non-toxic” each time. Moreover, in the data set with KB, the Activity result is “Non-toxic”. Further, the selectivity ratio in [4] was above 23.8; in [5], above 19.
In the case of `CC(C)c1ccc(C2OOC(c3ccc(C(C)(C)C)cc3)OO2)cc1` (stereo not drawn), the IC50 in the data set on Plasmodium falciparum [2] is 13900 nM; with Plasmodium falciparum [3] it was 9340 nM. Also, the selectivity ratio in data set [4] was above 1; in [5], above 1.5. For the same molecule, in the data set with Vero [1], the Activity result was “Non-toxic”.
On the same counts, the results for `CCCCc1ccc(C2OOC(c3ccc(CCCC)cc3)OO2)cc1` (stereo not drawn) are 3650 nM, 4770 nM, above 3.7, above 2.8 and “Non-toxic”.
On the same counts, the results for `Cc1cccc(C2OOC(c3ccccc3C)OO2)c1` (stereo not drawn) are 1030 nM, 1360 nM, above 17, above 12.9 and “Non-toxic”.
